Reference: ChEMBL document CHEMBL4371041, “Synthesis and evaluation of thieno[3,2-d]pyrimidine derivatives as novel FMS inhibitors” (Bioorg Med Chem Lett, 2019)

Tests used:
[1] = molecular target: Receptor-type tyrosine-protein kinase FLT3 (Homo sapiens) (UniProt P36888); experiment: Inhibition of recombinant human N-terminal GST-tagged FLT3 (564 to end residues) expressed in baculovirus infected Sf21 insect cells at 1 uM using Abltide as substrate in presence of [gamma-33P]-ATP or [gamma-32P]-ATP relative to control
[2] = molecular target: Tyrosine-protein kinase ABL1 (Homo sapiens) (UniProt P00519); experiment: Inhibition of recombinant human N-terminal His6-tagged Abl (27 to end residues) expressed in baculovirus infected Sf21 insect cells at 1 uM using Abltide as substrate in presence of [gamma-33P]-ATP or [gamma-32P]-ATP relative to control
[3] = molecular target: Proto-oncogene tyrosine-protein kinase receptor Ret (Homo sapiens) (UniProt P07949); experiment: Inhibition of recombinant human N-terminal GST-tagged Ret (658 to end residues) expressed in baculovirus infected Sf21 insect cells at 1 uM using IFG-1Rtide as substrate in presence of [gamma-33P]-ATP or [gamma-32P]-ATP relative to control
[4] = molecular target: Tyrosine-protein kinase FRK (Homo sapiens) (UniProt P42685); experiment: Inhibition of recombinant human N-terminal His6-tagged PTK5 (218 to end residues) expressed in baculovirus infected Sf21 insect cells at 1 uM using JAK3tide as substrate in presence of [gamma-33P]-ATP or [gamma-32P]-ATP relative to control
[5] = Volume of distribution in CD-1 mouse at 10 mg/kg, po; format: ADME, organism-based; settings: in vivo
[6] = Tmax in CD-1 mouse at 10 mg/kg, po; format: ADME, organism-based; settings: in vivo
[7] = molecular target: Fibroblast growth factor receptor 1 (Homo sapiens, UniProt P11362); experiment: Inhibition of recombinant human N-terminal GST-tagged FGFR1 (456 to 765 residues) expressed in baculovirus infected Sf21 insect cells at 1 uM using IGF-IRtide (12-527) as substrate in presence of [gamma-33P]-ATP or [gamma-32P]-ATP relative to control
[8] = molecular target: Vascular endothelial growth factor receptor 2 (Homo sapiens, UniProt P35968); experiment: Inhibition of recombinant human N-terminal His6-tagged KDR (790 to end residues) expressed in baculovirus infected Sf21 insect cells using MBP as substrate in presence of [gamma-33P]-ATP or [gamma-32P]-ATP
Summary of the method: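 Kinase panel of twenty-eight enzymes; IC50 values determined with ATP at the respective Km of each kinase.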

Chain of Proto-oncogene tyrosine-protein kinase receptor Ret (Homo sapiens) (P07949 whole entry): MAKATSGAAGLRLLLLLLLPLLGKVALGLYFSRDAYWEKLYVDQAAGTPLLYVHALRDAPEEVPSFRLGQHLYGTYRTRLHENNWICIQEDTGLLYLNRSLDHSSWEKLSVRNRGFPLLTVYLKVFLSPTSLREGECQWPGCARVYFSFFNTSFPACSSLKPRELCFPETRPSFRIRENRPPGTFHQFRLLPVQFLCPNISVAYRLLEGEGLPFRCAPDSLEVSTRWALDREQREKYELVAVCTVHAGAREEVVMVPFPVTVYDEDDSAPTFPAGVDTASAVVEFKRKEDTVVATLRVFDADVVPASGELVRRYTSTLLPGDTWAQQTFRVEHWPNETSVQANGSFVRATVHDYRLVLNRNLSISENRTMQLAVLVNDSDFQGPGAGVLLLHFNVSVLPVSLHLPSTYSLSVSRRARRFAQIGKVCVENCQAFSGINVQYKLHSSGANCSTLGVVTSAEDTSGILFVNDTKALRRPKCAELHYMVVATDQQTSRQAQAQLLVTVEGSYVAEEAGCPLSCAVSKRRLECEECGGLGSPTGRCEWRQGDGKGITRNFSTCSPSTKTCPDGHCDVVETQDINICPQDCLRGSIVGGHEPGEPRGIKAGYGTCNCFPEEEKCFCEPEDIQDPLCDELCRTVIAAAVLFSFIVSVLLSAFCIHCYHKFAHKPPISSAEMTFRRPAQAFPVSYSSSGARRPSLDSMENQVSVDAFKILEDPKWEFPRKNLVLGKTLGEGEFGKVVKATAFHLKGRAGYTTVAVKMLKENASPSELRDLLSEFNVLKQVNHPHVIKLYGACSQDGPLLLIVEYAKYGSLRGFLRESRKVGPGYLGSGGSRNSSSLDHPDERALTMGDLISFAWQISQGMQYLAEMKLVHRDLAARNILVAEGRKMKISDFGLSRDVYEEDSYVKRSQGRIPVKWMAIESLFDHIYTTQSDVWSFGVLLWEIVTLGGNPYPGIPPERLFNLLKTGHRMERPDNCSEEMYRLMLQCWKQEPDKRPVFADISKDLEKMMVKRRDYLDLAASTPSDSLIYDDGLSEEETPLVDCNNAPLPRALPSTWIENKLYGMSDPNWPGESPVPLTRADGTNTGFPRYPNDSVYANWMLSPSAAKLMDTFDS
Chain of Tyrosine-protein kinase ABL1 (Homo sapiens) (P00519 whole entry): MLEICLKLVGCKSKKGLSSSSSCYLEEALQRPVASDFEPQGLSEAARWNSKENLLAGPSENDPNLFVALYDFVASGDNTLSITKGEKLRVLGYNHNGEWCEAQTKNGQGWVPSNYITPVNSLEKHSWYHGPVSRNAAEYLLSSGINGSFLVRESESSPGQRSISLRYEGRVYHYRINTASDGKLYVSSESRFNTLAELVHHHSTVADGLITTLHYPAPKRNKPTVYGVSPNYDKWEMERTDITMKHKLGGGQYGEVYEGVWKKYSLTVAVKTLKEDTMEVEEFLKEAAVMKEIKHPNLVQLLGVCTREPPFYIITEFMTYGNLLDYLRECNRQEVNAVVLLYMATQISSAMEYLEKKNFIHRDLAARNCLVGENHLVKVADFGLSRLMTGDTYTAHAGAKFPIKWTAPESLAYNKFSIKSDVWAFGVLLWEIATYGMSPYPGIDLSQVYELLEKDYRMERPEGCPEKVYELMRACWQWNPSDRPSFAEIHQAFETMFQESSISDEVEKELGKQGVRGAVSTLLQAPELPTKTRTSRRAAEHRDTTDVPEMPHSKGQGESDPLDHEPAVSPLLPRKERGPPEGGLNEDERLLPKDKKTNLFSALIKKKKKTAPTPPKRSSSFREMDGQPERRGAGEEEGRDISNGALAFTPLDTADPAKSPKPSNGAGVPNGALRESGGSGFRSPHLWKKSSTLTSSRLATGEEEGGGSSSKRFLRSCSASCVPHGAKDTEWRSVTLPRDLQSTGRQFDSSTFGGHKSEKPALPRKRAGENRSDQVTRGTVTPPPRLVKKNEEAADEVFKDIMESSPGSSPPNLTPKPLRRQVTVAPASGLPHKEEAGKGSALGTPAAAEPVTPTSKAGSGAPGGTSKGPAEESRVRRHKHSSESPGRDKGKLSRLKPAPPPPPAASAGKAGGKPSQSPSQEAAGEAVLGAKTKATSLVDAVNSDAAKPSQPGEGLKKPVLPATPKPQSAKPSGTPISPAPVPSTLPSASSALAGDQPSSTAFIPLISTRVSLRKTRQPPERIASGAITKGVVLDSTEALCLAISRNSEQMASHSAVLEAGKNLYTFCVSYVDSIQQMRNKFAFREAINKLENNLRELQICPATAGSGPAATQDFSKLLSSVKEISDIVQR
Chain of Fibroblast growth factor receptor 1 (P11362 22-822 limits assumed): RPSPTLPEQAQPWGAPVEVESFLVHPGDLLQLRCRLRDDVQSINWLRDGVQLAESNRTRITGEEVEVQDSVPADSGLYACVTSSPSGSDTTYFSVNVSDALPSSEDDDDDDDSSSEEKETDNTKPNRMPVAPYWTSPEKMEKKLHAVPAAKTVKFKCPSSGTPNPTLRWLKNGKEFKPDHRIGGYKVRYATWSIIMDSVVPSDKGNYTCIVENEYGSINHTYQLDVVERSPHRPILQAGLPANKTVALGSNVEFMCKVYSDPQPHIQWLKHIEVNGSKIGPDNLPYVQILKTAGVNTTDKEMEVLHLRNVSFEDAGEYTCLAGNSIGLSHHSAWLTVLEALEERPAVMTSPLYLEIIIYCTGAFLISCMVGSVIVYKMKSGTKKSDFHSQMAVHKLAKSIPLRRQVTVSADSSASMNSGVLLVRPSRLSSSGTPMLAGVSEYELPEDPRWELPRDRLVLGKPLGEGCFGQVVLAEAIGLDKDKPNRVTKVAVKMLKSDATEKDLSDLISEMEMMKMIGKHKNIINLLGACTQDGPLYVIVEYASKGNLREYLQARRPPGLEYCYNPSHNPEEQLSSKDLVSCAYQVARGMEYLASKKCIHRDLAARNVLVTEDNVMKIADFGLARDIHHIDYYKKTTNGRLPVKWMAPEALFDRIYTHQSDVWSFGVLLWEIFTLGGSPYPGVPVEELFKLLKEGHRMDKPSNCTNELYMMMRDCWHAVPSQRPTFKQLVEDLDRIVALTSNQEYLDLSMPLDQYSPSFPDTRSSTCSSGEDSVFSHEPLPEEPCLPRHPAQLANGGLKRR
Chain of Vascular endothelial growth factor receptor 2 (P35968 whole entry): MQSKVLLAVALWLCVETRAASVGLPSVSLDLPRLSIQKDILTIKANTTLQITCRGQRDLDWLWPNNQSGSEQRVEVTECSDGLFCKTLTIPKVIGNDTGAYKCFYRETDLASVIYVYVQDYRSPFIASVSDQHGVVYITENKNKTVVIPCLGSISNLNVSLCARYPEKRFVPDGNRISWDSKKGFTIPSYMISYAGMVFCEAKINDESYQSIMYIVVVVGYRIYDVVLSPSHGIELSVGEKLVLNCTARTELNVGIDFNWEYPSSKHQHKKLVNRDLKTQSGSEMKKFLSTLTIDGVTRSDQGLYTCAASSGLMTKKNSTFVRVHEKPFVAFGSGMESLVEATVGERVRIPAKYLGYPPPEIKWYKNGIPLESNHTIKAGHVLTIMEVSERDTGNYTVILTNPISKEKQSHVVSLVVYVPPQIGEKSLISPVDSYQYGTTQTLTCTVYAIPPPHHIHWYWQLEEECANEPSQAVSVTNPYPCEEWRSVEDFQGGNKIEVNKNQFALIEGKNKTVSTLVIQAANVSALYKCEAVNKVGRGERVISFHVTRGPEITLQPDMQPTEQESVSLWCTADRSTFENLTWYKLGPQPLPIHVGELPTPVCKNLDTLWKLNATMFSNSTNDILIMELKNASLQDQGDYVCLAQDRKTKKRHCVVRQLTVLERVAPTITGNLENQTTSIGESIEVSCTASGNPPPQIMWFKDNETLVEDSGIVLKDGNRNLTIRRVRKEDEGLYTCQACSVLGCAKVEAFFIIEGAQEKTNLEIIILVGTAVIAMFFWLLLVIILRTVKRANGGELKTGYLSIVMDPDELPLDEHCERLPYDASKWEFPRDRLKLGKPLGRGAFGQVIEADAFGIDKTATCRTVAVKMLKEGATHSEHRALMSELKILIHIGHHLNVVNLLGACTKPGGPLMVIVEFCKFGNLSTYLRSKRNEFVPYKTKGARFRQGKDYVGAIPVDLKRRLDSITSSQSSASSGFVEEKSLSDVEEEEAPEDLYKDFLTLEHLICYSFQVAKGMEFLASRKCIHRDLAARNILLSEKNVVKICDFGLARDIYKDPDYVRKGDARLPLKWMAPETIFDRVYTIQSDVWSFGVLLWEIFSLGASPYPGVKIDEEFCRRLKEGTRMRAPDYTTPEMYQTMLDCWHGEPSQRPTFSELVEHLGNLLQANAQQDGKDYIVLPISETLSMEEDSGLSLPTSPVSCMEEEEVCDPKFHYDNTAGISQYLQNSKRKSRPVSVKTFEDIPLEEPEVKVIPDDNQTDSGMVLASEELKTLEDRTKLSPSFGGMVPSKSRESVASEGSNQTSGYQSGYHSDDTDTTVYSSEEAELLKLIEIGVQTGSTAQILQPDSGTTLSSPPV
Chain of Tyrosine-protein kinase FRK (Homo sapiens) (P42685 whole entry): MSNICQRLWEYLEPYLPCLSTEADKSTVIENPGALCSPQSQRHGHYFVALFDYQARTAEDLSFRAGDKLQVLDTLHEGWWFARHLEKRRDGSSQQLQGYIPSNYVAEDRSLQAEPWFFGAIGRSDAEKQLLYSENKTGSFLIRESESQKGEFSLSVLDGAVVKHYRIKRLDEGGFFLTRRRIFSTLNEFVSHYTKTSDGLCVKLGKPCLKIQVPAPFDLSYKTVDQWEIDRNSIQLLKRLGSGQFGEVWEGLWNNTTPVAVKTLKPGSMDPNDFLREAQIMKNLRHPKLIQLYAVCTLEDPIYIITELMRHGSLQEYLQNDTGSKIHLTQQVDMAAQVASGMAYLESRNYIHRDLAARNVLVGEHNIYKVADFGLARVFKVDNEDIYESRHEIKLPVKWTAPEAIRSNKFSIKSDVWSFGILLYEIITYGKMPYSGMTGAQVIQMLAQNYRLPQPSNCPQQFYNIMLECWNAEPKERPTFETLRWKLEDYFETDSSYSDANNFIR

SMILES: Cc1cccc(Cn2nc(C)c3c(NC(=O)c4csc5c(N)ncnc45)cccc32)n1
- inhibition [1]: 59%
- inhibition [2]: 35%
- inhibition [3]: -2%
- inhibition [4]: 19%
- Vd [5]: 7.5 L/kg
- Tmax [6]: 2 h
- inhibition [7]: > 60%
- IC50 [8]: 527 nM
